According to ChEMBL document CHEMBL1155709, “Eleven novel diarylheptanoids and two unusual diarylheptanoid derivatives from the seeds of Alpinia blepharocalyx” (2001):

How the values were obtained:
[1] = Cytotoxicity against mouse 26-L5 cells by MTT assay; assay type: functional; conditions: read-out: ED50 (the source's name)
Outline: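 Murine colon 26-L5 carcinoma cells grown in RPMI-1640 with 10% fetal calf serum, 0.1% NaHCO3 and 2 mM glutamine. MTT assay compared viability in the presence and absence of agents, giving ED50 values. Positive controls were 5-fluorouracil and curcumin.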

HT-1080 = assay: Cytotoxicity against human HT1080 cells by MTT assay; assay type: functional; conditions: read-out: ED50 (the source's name)
Outline: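 Human HT-1080 fibrosarcoma cells kept in Eagle's minimum essential medium with 10% fetal calf serum, 0.1% NaHCO3 and 2 mM glutamine. Viability with and without test agents was read by standard MTT assay, and ED50 was reported. 5-Fluorouracil and curcumin served as positive controls.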

Row | SMILES | EC50 ([1]; Mus musculus) | EC50 (HT-1080; Homo sapiens, HT-1080) | EC50 [1] | EC50 (HT-1080)
1 | COc1cc2c(c3c1C(=O)CC(c1ccc(O)cc1)O3)[C@H](C[C@@H](O)CCc1ccc(O)cc1)C[C@H](c1ccc(O)cc1)O2 (mixture of isomers) | 42.1 µM | 10.1 µM |  | 
2 | COc1cc2c(c3c1C(=O)CC(c1ccc(O)cc1)O3)[C@@H]1C[C@H](CCc3ccc(O)cc3)O[C@H](c3ccc(O)cc3)[C@H]1[C@H](c1ccc(O)cc1)O2 (mixture of isomers) [CALYXIN J] |  |  | 13.7 µM | 0.32 µM
3 | COc1cc(O)c([C@@H]2C[C@H](CCc3ccc(O)cc3)O[C@H](c3ccc(O)cc3)C2)c2c1C(=O)CC(c1ccc(O)cc1)O2 (stereo in doubt; 3) [CALYXIN K] |  | 5.09 µM | 7.73 µM | 
4 | COc1cc(O)c([C@@H]2C[C@H](CCc3ccc(O)cc3)O[C@H](c3ccc(O)cc3)C2)c2c1C(=O)CC(c1ccc(O)cc1)O2 (stereo in doubt; 4) [CALYXIN K] |  |  | 33 µM | 4.75 µM
5 | COc1cc2c(c3c1C(=O)CC(c1ccc(O)cc1)O3)[C@@H]1C[C@H](CCc3ccc(O)cc3)O[C@H](c3ccc(O)cc3)[C@H]1[C@H](c1ccc(O)cc1)O2 (stereo in doubt; 7) [CALYXIN J] | 23.2 µM |  |  | 8.19 µM
6 | COc1cc2c(c3c1C(=O)CC(c1ccc(O)cc1)O3)[C@@H]1C[C@H](CCc3ccc(O)cc3)O[C@@H]1O2 (stereo in doubt; 12) [NEOCALYXIN A] | > 100 µM | 10.7 µM |  | 
7 | COc1cc2c(c3c1C(=O)CC(c1ccc(O)cc1)O3)[C@@H]1C[C@H](CCc3ccc(O)cc3)O[C@@H]1O2 (stereo in doubt; 13) [NEOCALYXIN A] |  |  | 78 µM | 20.2 µM
8 | COc1cc(O)c([C@@H]2C[C@H](CCc3ccc(O)cc3)O[C@H](c3ccc(O)cc3)C2)c(O)c1C(=O)/C=C/c1ccc(O)cc1 [CALYXIN B] | 10.4 µM | 10.4 µM |  | 
9 | COc1cc(O)c(C(/C=C/c2ccc(O)cc2)C[C@@H](O)CCc2ccc(O)cc2)c2c1C(=O)CC(c1ccc(O)cc1)O2 (some centres not stated) [CALYXIN E] | 98.1 µM | 21.7 µM |  | 
10 | COc1cc(O)c([C@@H]2C[C@H](CCc3ccc(O)cc3)O[C@@H](c3ccc(O)cc3)C2)c2c1C(=O)CC(c1ccc(O)cc1)O2 (some centres not stated) [CALYXIN G] | 42.2 µM | 25.9 µM |  | 
11 | COc1cc(O)c2c(c1C(=O)/C=C/c1ccc(O)cc1)O[C@@H](c1ccc(O)cc1)[C@@H]1[C@@H](c3ccc(O)cc3)O[C@@H](CCc3ccc(O)cc3)C[C@@H]21 [CALYXIN I] | 8.39 µM | 9.08 µM |  | 
12 | COc1cc(O)c2c(c1C(=O)/C=C/c1ccc(O)cc1)O[C@@H](c1ccc(O)cc1)C[C@H]2C[C@@H](O)CCc1ccc(O)cc1 [CALYXIN L] | 28.2 µM | 44.3 µM |  | 
13 | COc1cc(/C=C/C(=O)CC(=O)/C=C/c2ccc(O)c(OC)c2)ccc1O [CURCUMIN] | 23.2 µM | 23.4 µM |  | 
14 | COc1cc(O)c([C@@H]2C[C@H](CCc3ccc(O)cc3)O[C@@H](c3ccc(O)cc3)C2)c(O)c1C(=O)/C=C/c1ccc(O)cc1 [EPICALYXIN F] | 0.89 µM | 1.71 µM |  | 
15 | COc1cc(O)c2c(c1C(=O)/C=C/c1ccc(O)cc1)O[C@H](c1ccc(O)cc1)[C@@H]1[C@@H](c3ccc(O)cc3)O[C@@H](CCc3ccc(O)cc3)C[C@@H]21 [EPICALYXIN I] | 12.1 µM | 5.88 µM |  | 
16 | O=c1[nH]cc(F)c(=O)[nH]1 [FLUOROURACIL] | 0.53 µM | 8 µM |  | 
